Reference: ChEMBL document CHEMBL4145474, “Discovery of novel piperonyl derivatives as diapophytoene desaturase inhibitors for the treatment of methicillin-, vancomycin- and linezolid-resistant Staphylococcus aureus infections” (Eur J Med Chem, 2018)
Activity calls are given as the source filed them. The rule behind the calls is not given here.

Columns and labels:
HepG2 = test: Cytotoxicity against human HepG2 cells assessed as reduction in cell viability after 72 hrs by CCK-8 assay; type: functional; conditions: HepG2, 72 h
How it was run: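 HepG2 or HEK-293T cells were seeded at 5000 per well and grown 24 h at 37 °C, 5% CO₂. Cells were then exposed to compound for 72 h; compound came from DMSO, diluted in medium to final DMSO <0.4%, with a DMSO-matched vehicle control. Viability was read by 10% CCK-8 for 1 h, absorbance 450 nm, in triplicate.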

Staphylococcus aureus [1] = test: Inhibition of pigmentation in vancomycin-intermediate methicillin-resistant Staphylococcus aureus Mu50 after 48 hrs by spectrophotometric method; type: functional, organism-based; conditions: Mu50, 48 h
How it was run: (§1)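 Bacteria grown in 4 mL TSB for 48 h at 37 °C with compound serially diluted from DMSO, in duplicate; DMSO vehicle control and non-pigmented CrtN mutant as reference. Cells from 3 mL of culture washed twice with 0.01 M PBS and pigment extracted into methanol. Absorbance read at 450 nm; IC50 fitted from the concentration series.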

Staphylococcus aureus [2] = test: Antibacterial activity against wild type Staphylococcus aureus Newman infected in BALB/c mouse assessed as decrease in bacterial load in mouse liver at 0.4 mg, ip bid administered 4.5 days […] bacterial infection measured after 90 hrs relative to control; type: functional
How it was run: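 Female BALB/c mice, 6-8 weeks old, infected retro-orbitally with 2.2 × 10⁷ CFU S. aureus Newman. Intraperitoneal dosing in 12 intervals: pre-treatment groups received a total of 50 or 200 mg/kg starting before infection; post-treatment groups received a total of 39 or 156 mg/kg starting 6 h after infection. Vehicle was ddH₂O. At 90 h post-infection, liver or kidney was homogenized in PBS/0.01% Triton X-100 and plated on TSA for CFU.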

Staphylococcus aureus [3] = test: Antibacterial activity against methicillin-resistant Staphylococcus aureus USA300 LAC assessed as decrease in bacterial survival at 1 uM after 24 hrs by H2O2 killing assay; type: functional, organism-based
Staphylococcus aureus [4] = test: Antibacterial activity against vancomycin-intermediate methicillin-resistant Staphylococcus aureus Mu50 assessed as decrease in bacterial survival at 1 uM after 24 hrs by H2O2 killing assay; type: functional, organism-based
[5] = molecular target: T1, 4,4'-diapophytoene desaturase (4,4'-diaponeurosporene-forming) (Staphylococcus aureus (strain Newman)) (UniProt O07855); test: Inhibition of CrtN in methicillin-resistant Staphylococcus aureus USA400 MW2 assessed as bacterial survival at 1 uM after 24 hrs by H2O2 killing assay (reference value: 26.33%)
T1 sequence (whole entry): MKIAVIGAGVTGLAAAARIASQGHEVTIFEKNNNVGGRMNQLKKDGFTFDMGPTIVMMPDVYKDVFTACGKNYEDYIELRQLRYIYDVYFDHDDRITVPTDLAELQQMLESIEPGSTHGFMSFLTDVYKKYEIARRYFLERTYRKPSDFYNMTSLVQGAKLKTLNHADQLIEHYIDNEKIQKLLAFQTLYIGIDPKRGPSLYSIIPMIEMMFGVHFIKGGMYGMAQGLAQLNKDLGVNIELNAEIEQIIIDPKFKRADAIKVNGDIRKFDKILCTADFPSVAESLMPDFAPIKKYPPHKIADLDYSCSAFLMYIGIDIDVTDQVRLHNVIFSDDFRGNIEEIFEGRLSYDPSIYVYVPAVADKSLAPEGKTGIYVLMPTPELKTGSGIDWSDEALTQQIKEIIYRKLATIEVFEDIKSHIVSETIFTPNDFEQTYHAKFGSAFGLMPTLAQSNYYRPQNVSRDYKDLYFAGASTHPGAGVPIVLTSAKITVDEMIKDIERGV

[6] = molecular target: T2, 4,4'-diapophytoene desaturase (4,4'-diaponeurosporene-forming) (Staphylococcus aureus (strain Mu50 / ATCC 700699)) (UniProt Q99R76); test: Inhibition of CrtN in vancomycin-intermediate methicillin-resistant Staphylococcus aureus Mu50 assessed as bacterial survival at 1 uM after 24 hrs by H2O2 killing assay (reference value: 23.33%); conditions: Staphylococcus aureus subsp. aureus Mu50
T2 sequence (whole entry): T1 sequence (whole entry)

[7] = molecular target: T1, 4,4'-diapophytoene desaturase (4,4'-diaponeurosporene-forming) (Staphylococcus aureus (strain Newman)); test: Inhibition of CrtN in wild type Staphylococcus aureus Newman assessed as decrease in bacterial survival at 1 uM after 24 hrs by H2O2 killing assay relative to control; conditions: Staphylococcus aureus subsp. aureus str. Newman
How it was run: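 Bacteria were grown 24 h at 37 °C in TSB with compound, DMSO vehicle or NAC, then washed twice in PBS. Each reaction held 4 × 10⁶ CFU with H₂O₂ at 1.5% final, shaken 30 min at 37 °C and 250 rpm, then quenched with 1000 U/mL catalase. Survival was counted as CFU on TSA. Two independent experiments.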

Staphylococcus aureus [8] = test: Growth inhibition of methicillin-resistant Staphylococcus aureus USA300 LAC at 0.2 mM incubated for overnight; type: functional, organism-based
How it was run: (§2)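 Overnight cultures washed in PBS and diluted in TSB to OD600 ~1.0. Inoculated to a final OD600 of about 0.05 into TSB containing compound (0.2 or 0.05 mM, from a 20 mM DMSO stock) or DMSO growth control, overlaid with paraffin wax. OD600 read every 30 min during overnight incubation at 37 °C.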

Staphylococcus aureus [9] = test: Growth inhibition of methicillin/linezolid-resistant Staphylococcus aureus NRS271 at 0.2 mM incubated for overnight; type: functional, organism-based; how it was run: as §2
Staphylococcus aureus [10] = test: Inhibition of pigmentation in methicillin/linezolid-resistant Staphylococcus aureus NRS271 after 48 hrs by spectrophotometric method; type: functional, organism-based; conditions: NRS271, 48 h; how it was run: as §1
Staphylococcus aureus [11] = test: Inhibition of pigmentation in methicillin-resistant Staphylococcus aureus USA400 MW2 after 48 hrs by spectrophotometric method; type: functional, organism-based; conditions: USA400 MW2, 48 h; how it was run: as §1
Staphylococcus aureus [12] = test: Inhibition of pigmentation in methicillin-resistant Staphylococcus aureus USA300 LAC after 48 hrs by spectrophotometric method; type: functional, organism-based; how it was run: as §1
Staphylococcus aureus [13] = test: Antibacterial activity against vancomycin-intermediate methicillin-resistant Staphylococcus aureus Mu50 infected in BALB/c mouse assessed as decrease in bacterial survival in mouse liver at 0.1 to 0.4 mg, ip bid administered 4.5 days before 24 hrs bacterial infection measured after 90 hrs; type: functional, organism-based
How it was run: (§3)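 6–8-week-old female BALB/c mice (SPF) dosed intraperitoneally twice daily over 4.5 d at 0.1 or 0.4 mg/bid. Pre-treatment started before infection; post-treatment started 6 h after infection. Vancomycin and linezolid controls given as pre-treatment at 0.4 mg/bid. Retro-orbital inoculation: Mu50 1.1 × 10⁹ CFU, NRS271 1.8 × 10⁸ CFU. Kidneys and livers homogenised in PBS/0.01% Triton X-100 and plated on TSA for CFU.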

Staphylococcus aureus [14] = test: Antibacterial activity against methicillin/linezolid-resistant Staphylococcus aureus NRS271 infected in BALB/c mouse assessed as decrease in bacterial survival in mouse liver at 0.1 to 0.4 mg, ip bid administered 4.5 days before 24 hrs bacterial infection measured after 90 hrs; type: functional, organism-based; how it was run: as §3
Staphylococcus aureus [15] = test: Antibacterial activity against wild type Staphylococcus aureus Newman infected in BALB/c mouse assessed as decrease in bacterial survival in mouse liver at 0.1 mg, ip bid administered 4.5 days after 6 hrs bacterial infection measured after 90 hrs relative to control; type: functional
[16] = molecular target: T3, 4,4'-diapophytoene desaturase (4,4'-diaponeurosporene-forming) (Staphylococcus aureus (strain Newman), UniProt O07855); test: Inhibition of Staphylococcus aureus Newman 6His-tagged CrtN expressed in Escherichia coli BL21(DE3) assessed as 4,4'-diapophytoene accumulation
T3 sequence (O07855 whole entry): T1 sequence (whole entry)

CN(C/C=C/C=C/c1ccc(C(F)(F)F)cc1F)Cc1ccc2c(c1)OCO2.Cl was tested, and the CC50 (HepG2) was 90300 nM, the IC50 (Staphylococcus aureus [1]) was 2.5 nM and the Activity (Staphylococcus aureus [2]) was 1.9 deltalog10CFU. The Activity (Staphylococcus aureus [3]) was “inactive”, the Activity (Staphylococcus aureus [4]) was “inactive” and the Survival [5] was 2.33%. The Survival [6] was 2%, the fold change (FC) [7] was 11.7 and the “growth inhibition (GI)” value (Staphylococcus aureus [8]) was “inactive”. For the same molecule, the “growth inhibition (GI)” value (Staphylococcus aureus [9]) was “inactive”, the IC50 (Staphylococcus aureus [10]) was 4.1 nM and the IC50 (Staphylococcus aureus [11]) was 7.6 nM. For the same molecule, the IC50 (Staphylococcus aureus [12]) was 12.9 nM, the Activity (Staphylococcus aureus [13]) was “Active” and the Activity (Staphylococcus aureus [14]) was “inactive”. For the same molecule, the Activity (Staphylococcus aureus [15]) was 97.06% and the IC50 [16] was 408 nM.
